In ChEMBL document CHEMBL4400548, “Structure-Based in Silico Screening Identifies a Potent Ebolavirus Inhibitor from a Traditional Chinese Medicine Library” (J Med Chem, 2019):
Active and inactive are the calls of the source. The rule behind the calls is not given here.

Assays:
[1] = test system: Ebola virus - Zaire (1995); experiment: Binding affinity to recombinant Ebola virus Zaire Mayinga-76 Envelope glycoprotein assessed as change in melting temperature up to 500 uM by SYPRO-dye based thermal shift assay
Ebolavirus = experiment: Antiviral activity against HIV-1-derived Ebolavirus pseudoparticle infected in human TZM-bl cells after 48 hrs by beta-gal based reporter assay; assay type: functional, organism-based; conditions: Orthoebolavirus
In short: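 TZM-bl cells were plated at 2 × 10^4 per well 24 h ahead and chilled on ice. EBOVpp (1 in 10 dilution) was spinoculated at 2100g for 30 min at 4 °C, then removed with a PBS wash. Compound (100–0.125 μM) was added in DMEM/5% FBS for 48 h at 37 °C. Cells were fixed in 2% PFA, X-gal stained and imaged for infected/total cells. Triplicate runs; sigmoidal fit for IC50.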

| SMILES | Activity [1] | IC50 (Ebolavirus) | IC80 (Ebolavirus) |
| --- | --- | --- | --- |
| COc1ccc(CC(=O)c2c(C)cc(O)cc2O)cc1 | inactive | – | – |
| CN(C)CCOc1ccc(/C(=C(/CCCl)c2ccccc2)c2ccccc2)cc1 [TOREMIFENE] | – | 90 nM | 3000 nM |
| Nc1ccc(SSc2ccc(N)cc2)cc1 | inactive | – | – |
| Cc1[nH]nc(-c2ccc(OCCN3CCC(C(N)=O)CC3)cc2O)c1-c1ccc(Cl)cc1 | Active | 50 nM | 390 nM |
| O=C(/C=C/C1=Cc2ccccc2OC1)c1ccc(O)cc1 | inactive | – | – |
| N#Cc1cc(N)ccc1Sc1cccc(C(F)(F)F)c1 | inactive | – | – |
| O=C(/C=C/c1cc(Br)cc2c1OCOC2)c1cc(F)ccc1O | inactive | – | – |
| NC(=O)C1CCN(CCOc2ccc(-c3n[nH]cc3-c3ccccc3)c(O)c2)CC1 | Active | 3100 nM | 50000 nM |
